From ChEMBL document CHEMBL4425098, “Thiolactomycin-Based Inhibitors of Bacterial β-Ketoacyl-ACP Synthases with in Vivo Activity” (J Med Chem, 2016) come the findings set out here.

Broadly, the MIC90 is the lowest concentration that inhibits either 90% of growth or 90% of the strains tested, depending on the study. A low value points to higher susceptibility. For orientation: Kd means the free concentration of one partner at which half of the binding sites on the other are occupied at equilibrium, for simple one-to-one binding. Low values mean higher affinity, high ones lower affinity. In general, MIC refers to the lowest concentration that inhibits growth of the organism. A low value points to a more susceptible organism.

For experiment [1], the system named is Mycobacterium tuberculosis. The experiment can be described thus: Antibacterial activity against Mycobacterium tuberculosis H37Rv after 6 days by Alamar blue dye-based colorimetric assay. Type of experiment: functional. The note with it: 144 h. The essentials: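 M. tuberculosis H37Rv grown to early-mid log phase in Middlebrook 7H9 with 10% OADC and 0.05% Tween 80, added to 1:2 serial compound dilutions, and grown for 6 days at 37°C. Alamar blue then added for a further 24 h. MIC taken as the concentration preventing visible growth and Alamar blue reduction in all replicates.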
In general terms: Alamar Blue is a resazurin reagent that responds to reducing activity.

In the next experiment the test system is Francisella tularensis. The experiment can be described thus: Antibacterial activity against Francisella tularensis LVS after 18 to 24 hrs by Alamar blue dye-based colorimetric assay. The class given is functional.
Experiment [2] deals with Staphylococcus aureus. The experiment can be described thus: Antibacterial activity against methicillin-sensitive Staphylococcus aureus RN4220 after 18 to 24 hrs by Alamar blue dye-based colorimetric assay. Type of experiment: functional. The essentials: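 Two-fold serial dilutions from 512 down to 0.25 μg/mL in CAMHB (microbroth dilution); incubated 37 °C for 18–24 h, then Alamar Blue added for a further 4 h. Absorbance read at 570 and 600 nm; percent growth reduction plotted against concentration, MIC90 from non-linear regression; growth and MICs confirmed by optical density.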

Experiment [3] has as its system Staphylococcus aureus. In words: Antibacterial activity against methicillin-resistant Staphylococcus aureus BAA 1762 after 18 to 24 hrs by Alamar blue dye-based colorimetric assay. Type of experiment: functional.
The next experiment deals with Yersinia pestis. The experiment can be described thus: Antibacterial activity against Yersinia pestis A1122 after 18 to 24 hrs by Alamar blue dye-based colorimetric assay. Type of experiment: functional.
Experiment [4] concerns the target T1, 3-oxoacyl-[acyl-carrier-protein] synthase 2 (Staphylococcus aureus, UniProt Q5TKS0).
T1 sequence (Q5TKS0 whole entry): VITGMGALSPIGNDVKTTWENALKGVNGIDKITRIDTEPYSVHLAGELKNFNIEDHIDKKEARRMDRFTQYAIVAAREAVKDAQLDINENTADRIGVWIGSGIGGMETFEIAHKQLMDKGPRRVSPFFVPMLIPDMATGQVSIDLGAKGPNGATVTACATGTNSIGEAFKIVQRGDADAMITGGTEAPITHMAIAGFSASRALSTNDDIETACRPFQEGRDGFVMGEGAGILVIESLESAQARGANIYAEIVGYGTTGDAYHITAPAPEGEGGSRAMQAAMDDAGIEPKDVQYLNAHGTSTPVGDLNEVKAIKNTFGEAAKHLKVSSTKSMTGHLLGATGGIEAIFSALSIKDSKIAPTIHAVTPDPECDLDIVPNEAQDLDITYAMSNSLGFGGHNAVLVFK
The experiment can be described thus: Binding affinity to Staphylococcus aureus wild type FabF expressed in Escherichia coli BL21 (DE3) PlysS cells by intrinsic tryptophan fluorescence quenching-based fluorimetric method.

Experiment [5] concerns Burkholderia pseudomallei. In words: Antibacterial activity against Burkholderia pseudomallei after 18 to 24 hrs by Alamar blue dye-based colorimetric assay. The class given is functional.
Experiment [6] has as its target 3-oxoacyl-[acyl-carrier-protein] synthase 2 (Staphylococcus aureus, UniProt Q5TKS0, C165Q). In words: Binding affinity to Staphylococcus aureus FabF C165Q mutant expressed in Escherichia coli BL21 (DE3) PlysS cells by intrinsic tryptophan fluorescence quenching-based fluorimetric method. In short, it runs like this:
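Kd by quenching of intrinsic tryptophan fluorescence (excitation 280 nm, emission 337 nm). Inhibitor stocks in DMSO or buffer were titrated into 1 μM His-tag-purified enzyme in 50 mM Tris-HCl, 150 mM NaCl, 1 mM DTT, pH 8.5. mtFabB was expressed in M. smegmatis MC²155; saFabF was expressed in E. coli BL21(DE3) pLysS.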

For experiment [7], the system named is Staphylococcus aureus. In words: Antibacterial activity against methicillin-resistant Staphylococcus aureus BAA 1762 infected in Swiss Webster mouse assessed as increase in survival rate at 100 mg/kg, sc administered 1 and 25 hrs post infection measured twice a day for 5 days relative to vehicle-treated control. The class given is functional, organism-based. The essentials:
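Mice made neutropenic with cyclophosphamide 4 days and 1 day before infection. MRSA BAA 1762 was given IP as 0.5 mL of 5×10⁷ cells/mL in BHI. Analogues in water/ethanol, or vancomycin in water, were dosed SC at 100 mg/kg/inj at 1 and 25 h post infection. Survival was checked every 12 h for 5 days, n=6–7 per group. Average survival time was compared with vehicle by one-tailed t test.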

The subject of the next experiment is Klebsiella pneumoniae. The experiment can be described thus: Antibacterial activity against Klebsiella pneumoniae KPC2ST258 infected in Swiss Webster mouse assessed as survival time at 100 mg/kg, sc administered 1, 12 and 24 hrs post infection measured every 12 hrs for 7 days. The class given is functional. The essentials:
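K. pneumoniae KPC2ST258 was given IP as 5×10⁶ cfu in BHI broth. Drugs in saline/PEG400/ethanol (40/20/40) were injected SC at 100 mg/kg/inj at 1, 12 and 24 h post infection. Mice were checked every 12 h for 7 days, n=8–10 per group. Average survival time was compared with vehicle by one-tailed t test.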

Converted amounts (≈) assume the structure as drawn. The source made the active and inactive calls. The calls are words filed in the database; no cut-off is given here.

With `C=C/C(C)=C/[C@@]1(C)SC(=O)C(CCCCN=[N+]=[N-])=C1O`, the MIC90 was 100 µg/mL (≈ 341 µM) in experiment [1]; 15.3 µg/mL (≈ 52.1 µM) against Francisella tularensis; more than 64 µg/mL in the experiment with Staphylococcus aureus [2]; more than 100 µg/mL against Staphylococcus aureus [3]; more than 250 µg/mL with Yersinia pestis. The same compound gave a dissociation constant (Kd) in experiment [4] of 107 µM.
For the compound `C=C/C(C)=C/[C@@]1(C)SC(=O)C(CC)=C1O`, the MIC90 turned out to be 2.5 µg/mL (≈ 11.1 µM) in [1]; 6.9 µg/mL (≈ 30.8 µM) in the experiment with Francisella tularensis; 150 µg/mL (≈ 669 µM) with Staphylococcus aureus [2]; 125 µg/mL (≈ 557 µM) in the experiment on Staphylococcus aureus [3]; 145 µg/mL (≈ 646 µM) against Yersinia pestis. This compound showed a minimum inhibitory concentration (MIC) in [5] of 32 µg/mL (≈ 143 µM).
Turning to `C=C/C(C)=C/[C@@]1(C)SC(=O)C(CCCCc2ccc(Br)cc2)=C1O`, the MIC90 is 12.5 µg/mL (≈ 30.7 µM) in experiment [1]; 2.2 µg/mL (≈ 5.4 µM) against Francisella tularensis; 32 µg/mL (≈ 78.6 µM) against Staphylococcus aureus [2]; 50 µg/mL (≈ 123 µM) with Staphylococcus aureus [3]; more than 250 µg/mL against Yersinia pestis. The affinity in experiment [4], expressed as Kd, was 92 µM.
Turning to `C=C/C(C)=C/[C@@]1(C)SC(=O)C(CCCCc2ccc(Cl)cc2)=C1O`, the MIC90 in experiment [1] was 100 µg/mL (≈ 276 µM); in the experiment on Francisella tularensis, 1.7 µg/mL (≈ 4.68 µM); in the experiment with Staphylococcus aureus [2], 64 µg/mL (≈ 176 µM); against Staphylococcus aureus [3] it was 50 µg/mL (≈ 138 µM); against Yersinia pestis, more than 250 µg/mL.
Consider `C=C/C(C)=C/[C@@]1(C)SC(=O)C(C(=O)CCCCCN=[N+]=[N-])=C1O`, for which the MIC90 in the experiment on Staphylococcus aureus [2] and in the experiment on Staphylococcus aureus [3] was 16 µg/mL (≈ 47.7 µM) throughout.
`C=C/C(C)=C/[C@@]1(C)SC(=O)C(C(=O)CCCCCCCCCCCCCCC)=C1O`: the MIC90 in [1] was 100 µg/mL (≈ 230 µM); against Francisella tularensis, 3.9 µg/mL (≈ 8.97 µM); with Staphylococcus aureus [2], 0.5 µg/mL (≈ 1.15 µM); against Staphylococcus aureus [3], 1 µg/mL (≈ 2.3 µM); against Yersinia pestis it was more than 250 µg/mL. Further, in experiment [4], the equilibrium dissociation constant (Kd) was more than 200 µM. Moreover, the outcome in experiment [5] was inactive.
Take `C=C/C(C)=C/[C@@]1(C)SC(=O)C(CCCCn2cc(CNC(=O)c3ccc(NS(=O)(=O)c4ccc(F)cc4)cc3)nn2)=C1O`: the MIC90 was 100 µg/mL (≈ 160 µM) in experiment [1]; 250 µg/mL (≈ 400 µM) against Francisella tularensis; more than 64 µg/mL with Staphylococcus aureus [2]; more than 100 µg/mL in the experiment with Staphylococcus aureus [3]; more than 250 µg/mL in the experiment with Yersinia pestis.
As for `C=C/C(C)=C/[C@@]1(C)SC(=O)C(CCC)=C1O`, the MIC90 in [1] was 25 µg/mL (≈ 105 µM); against Francisella tularensis, 25.8 µg/mL (≈ 108 µM); with Staphylococcus aureus [2] it was more than 200 µg/mL; in the experiment on Staphylococcus aureus [3], more than 200 µg/mL; against Yersinia pestis, more than 250 µg/mL. Besides, the result in experiment [5] was inactive.
In the case of `C=C/C(C)=C/[C@@]1(C)SC(=O)C(C(C)=O)=C1O`, the MIC90 in experiment [1] was 12.5 µg/mL (≈ 52.5 µM); in the experiment with Francisella tularensis, 8.8 µg/mL (≈ 36.9 µM); with Staphylococcus aureus [2], 64 µg/mL (≈ 269 µM); in the experiment with Staphylococcus aureus [3], 32 µg/mL (≈ 134 µM); in the experiment with Yersinia pestis, more than 250 µg/mL. For the same compound, the Kd in experiment [4] was found to be 14.2 µM; in experiment [6], 11.9 µM. Further, in the experiment with Staphylococcus aureus [7], the outcome was Active. Also, in the experiment on Klebsiella pneumoniae, the MSD amounted to 4.6 days. The result in [5] was inactive.
As for `C=C/C(C)=C/[C@@]1(C)SC(=O)C(C(=O)CCCCCc2ccc(-c3ccccc3)cc2)=C1O`, the MIC90 was 50 µg/mL (≈ 112 µM) in [1]; 0.21 µg/mL (≈ 0.47 µM) with Francisella tularensis; 0.5 µg/mL (≈ 1.12 µM) in the experiment with Staphylococcus aureus [2]; 1 µg/mL (≈ 2.24 µM) in the experiment on Staphylococcus aureus [3]; more than 250 µg/mL with Yersinia pestis. Also, the equilibrium dissociation constant (Kd) in experiment [4] amounted to 35.2 µM; in experiment [6], 33 µM. Moreover, the result in the experiment with Staphylococcus aureus [7] was Active. Further, the result in [5] was inactive.
For `C=C/C(C)=C/[C@@]1(C)SC(=O)C(CCc2ccc(Cl)cc2)=C1O`, the MIC90 in experiment [1] was 100 µg/mL (≈ 299 µM); against Francisella tularensis, 3.1 µg/mL (≈ 9.26 µM); in the experiment on Staphylococcus aureus [2], 64 µg/mL (≈ 191 µM); against Staphylococcus aureus [3] it was 100 µg/mL (≈ 299 µM); in the experiment with Yersinia pestis, more than 250 µg/mL. For the same compound, in experiment [5], the outcome was inactive.
